# Assay results of several laboratories.
# Protocols differ between the studies behind these lines.
# CSF1R: Macrophage colony-stimulating factor 1 receptor (CSF1R, Homo sapiens, UniProt P07333)
# CSF1R autoinhibited: Macrophage colony-stimulating factor 1 receptor, autoinhibited (CSF1R, Homo sapiens, UniProt P07333)
# CSF1R Y969C: Macrophage colony-stimulating factor 1 receptor (CSF1R, Homo sapiens, UniProt P07333, Y969C)
Compound,target,effect on,action,technique,concentration,endpoint,value
CS(=O)(=O)Nc1cccc(-c2csc(NC(=O)CSc3nc4nccnc4c(=O)n3CCc3ccccc3)n2)c1,CSF1R,enzyme activity,inhibitor,,10 µM,inhibition,8%
Cc1cnc(NC2CCOCC2)nc1-n1cnc(C(=O)NC(CN)c2cc(F)cc(Cl)c2)c1 (stereo not shown),CSF1R,enzyme activity,inhibitor,radiometric,1 µM,remaining activity,103%
CC(C)(C)c1nc(-c2cccc(NS(=O)(=O)c3c(F)cccc3F)c2F)c(-c2ccnc(N)n2)s1,CSF1R,enzyme activity,inhibitor,radiometric,1 µM,remaining activity,109%
CCOC(=O)c1cc2cc(-c3cc(C(=O)NCc4ccc(C(=O)O)cc4)nn3C)ccc2[nH]1,CSF1R autoinhibited,cell-free assay,,competition with immobilised ligand,0.1 µM,remaining binding,94%
Cc1ccc(NC(=O)c2ccc(CN3CCN(C)CC3)cc2)cc1Nc1nccc(-c2cncc(-c3oncc3C)c2)n1,CSF1R,enzyme activity,inhibitor,,0.5 µM,remaining activity,≤ 50%
CN(C)C1CCN(CC#Cc2nn(C3CCCC3)c3nc(NCc4ccccc4)ncc23)C1 (stereo not shown),CSF1R,enzyme activity,inhibitor,FRET,0.1 µM,inhibition,44%
Cc1cc(NC(=O)c2cccc3cc(-c4cccc5[nH]nc(N)c45)ccc23)ccc1F,CSF1R Y969C,enzyme activity,inhibitor,,0.1 µM,activity vs control,30%
O=S(=O)(c1cccc2cnccc12)N1CCCNCC1,CSF1R,cell-free assay,,,0.5 µM,remaining signal,97.9%
COc1ccnn2ncc(-c3ccnc(N(C)C)n3)c12,CSF1R autoinhibited,binding,,,1 µM,remaining binding,91%
CCCOc1ccc(OC)c(F)c1C(=O)c1ccc(C(=O)N[C@@H]2CNC[C@H]2NC(=O)c2ccc3[nH]ncc3c2)cc1,CSF1R,enzyme activity,inhibitor,,10 µM,remaining activity,27%
O=C1Nc2ccc(Cl)cc2C1=Cc1cc(Cl)c(O)c(Cl)c1,CSF1R,cell-free assay,,,0.5 µM,remaining signal,77.9%
Nc1ncnc2occ(-c3ccc(NC(=O)Nc4cc(C(F)(F)F)ccc4F)cc3)c12,CSF1R,cell-free assay,,,20 µM,remaining signal,0%
O=Nc1c(-c2c(O)[nH]c3ccccc23)[nH]c2ccccc12,CSF1R,cell-free assay,,,0.5 µM,remaining signal,83.2%
CCN(CC)CCNC(=O)c1c(C)[nH]c(/C=C2\C(=O)Nc3ccc(F)cc32)c1C,CSF1R,cell-free assay,,,10 µM,inhibition,98%
c1ccc(-c2n[nH]c3c2oc2ccccc23)cc1,CSF1R,cell-free assay,,,0.5 µM,remaining signal,78.1%
CN(C)c1nccc(-c2cnc3ncccn23)n1,CSF1R autoinhibited,binding,,,1 µM,remaining binding,65%
COc1cc2ncnc(Nc3ccc(F)c(Cl)c3)c2cc1OCCCN1CCOCC1,CSF1R,cell-free assay,,,0.5 µM,remaining signal,110%
CN(C(=O)c1ccccc1)c1cc(N(C)c2ccc3c(c2)CCc2ccc(C(=O)NCCN4CCOCC4)cc2C3=O)ccc1F,CSF1R,cell-free assay,,competition with immobilised ligand,1 µM,remaining binding,98%
COc1cc2ncnc(Nc3ccc(Oc4ccccc4)c(C)c3C)c2cc1OC,CSF1R,enzyme activity,inhibitor,,1 µM,inhibition,8%
CCCCN(CCCC)C(=O)CN1C[C@@H](c2cc(OC)c3c(c2)OCO3)[C@H](C(=O)O)[C@H]1CC(C)(C)CCC,CSF1R autoinhibited,cell-free assay,,competition with immobilised ligand,1 µM,remaining binding,100%
COc1cc(Cl)c(C(=O)N[C@@H](CN[C@H]2CC[C@@H](N)CC2)Cc2ccc(C#N)cc2)cc1-c1ccc(CN[C@H](C)c2ccc(C)cc2)o1,CSF1R,enzyme activity,inhibitor,,1 µM,remaining activity,111%
CN(C)c1nccc(-c2cnn3ncccc23)n1,CSF1R autoinhibited,binding,,,1 µM,remaining binding,100%
CNC(=O)c1cc2c(Oc3ccc(NC(=O)C4(C(=O)Nc5ccc(F)cc5)CC4)cc3)ccnc2cc1OC,CSF1R,enzyme activity,inhibitor,radiometric,1 µM,inhibition,98%
O=C(N1CCS(=O)(=O)CC1)N1C[C@H](c2ccc(OC(F)(F)F)cc2)C[C@H](c2nc(C3CC3)no2)C1,CSF1R,cell-free assay,,competition with immobilised ligand,1 µM,remaining binding,100%
N[C@@H]1CCN(c2nccc(-c3cnn4ncccc34)n2)C1,CSF1R,binding,,,1 µM,remaining binding,100%
CO[C@@H](C)c1c(Nc2ccc([C@@H](N(C)C(=O)C3CCS(=O)(=O)CC3)C(F)(F)F)cc2)cnc2cc(Cl)nn12,CSF1R autoinhibited,cell-free assay,,competition with immobilised ligand,1 µM,remaining binding,88%
CCN(CC)c1ccc(C2=NNC(=O)CC2C)cc1[N+](=O)[O-] (stereo not shown),CSF1R,enzyme activity,inhibitor,,10 µM,remaining activity,114%
CCCS(=O)(=O)Nc1ccc(F)c(C(=O)c2c[nH]c3ncc(-c4ccc(Cl)cc4)cc23)c1F,CSF1R,enzyme activity,inhibitor,,1 µM,inhibition,< 20%
CS(=O)(=O)N1CCCC(NC(=O)[C@H](CCC2CCCCC2)NC(=O)c2ccc(CNC(=O)c3cnc4ccccn34)cc2)C1 (stereo partly shown),CSF1R autoinhibited,cell-free assay,,competition with immobilised ligand,0.1 µM,remaining binding,100%
C[C@@H]1CCN(c2nccc(-c3cnn4ncccc34)n2)C1,CSF1R autoinhibited,binding,,,1 µM,remaining binding,78%
Nc1cnc(N2CCc3cc(S(=O)(=O)Nc4c(F)cc(Cl)cc4F)cc(N4CCCC4=O)c32)nc1,CSF1R autoinhibited,cell-free assay,,competition with immobilised ligand,1 µM,remaining binding,100%
O=C(Nc1cnn(-c2csc(C(=O)NC3COC3)c2)c1)Nc1c(F)cccc1Cl,CSF1R,enzyme activity,inhibitor,,5 µM,remaining activity,98.9%
COc1cccc(CNC(=O)c2nc3scc(COCc4ccc(C(=O)O)cc4)c3c(=O)[nH]2)c1,CSF1R autoinhibited,cell-free assay,,competition with immobilised ligand,1 µM,remaining binding,100%
Cc1ccc(NC(=O)c2ccc(C)c(C(F)(F)F)c2)cc1C#Cc1nn(C2CCC(O)CC2)c2ncnc(N)c12 (stereo not shown),CSF1R Y969C,cell-free assay,,,10 µM,remaining signal,13%
